Columns and labels:
HIV-1ADA [1] = assay: Long-term antiretroviral efficacy in MDM; type: cell-based; conditions: 8 h 100 μM, HIV-1ADA challenge
Summary of the method: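 MDM loaded 8 h with 100 μM test compound or parent drug, washed with PBS and kept drug-free with half-medium exchanges every other day. Challenged with HIV-1ADA (MOI 0.1) at days 1–30 after loading, then virus medium replaced. Ten days later medium RT activity was expressed as % of infected untreated cells. Cells fixed in 4% paraformaldehyde and HIV-1 p24 immunostained.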

HIV-1ADA [2] = assay: EC50 by HIV-1 RT activity in infected MDM; type: cell-based; conditions: Human immunodeficiency virus 1, 240 h, read-out: EC50 (RT activity)
Summary of the method: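 Human MDM (80,000 cells/well) pretreated 60 min with test compound or parent drug. Infected with HIV-1ADA at MOI 0.1 for 4 h, then cultured 10 days at the same drug concentration with half-medium changes every other day. Supernatant RT activity measured on day 10. EC50 fitted by sigmoidal 4-point logarithmic regression; triplicate.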

MDM = assay: Drug uptake and 3TC-TP formation in MDM; type: cell-based, human; conditions: 100 μM, over 24 h
Summary of the method: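 Human monocytes differentiated 7–10 days in DMEM with 10% heat-inactivated pooled human serum and 1,000 U/ml M-CSF at 37°C, 5% CO2. MDM exposed to 100 μM nanoformulated prodrug or parent drug. At sampling, cells washed twice in PBS, scraped, counted and pelleted. Pellets extracted in methanol with sonication, then drug measured by LC-MS/MS. 3TC-TP quantified by an established protocol. Triplicate.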

HIV-1NL4–3-eGFP = assay: EC50 by HIV-1 RT activity in infected CEM-CD4+ T cells; type: cell-based; conditions: Human immunodeficiency virus 1, T-cell, 240 h, read-out: EC50 (RT activity)
[3] = Pharmacokinetics and biodistribution in rats; conditions: single IM 75 mg/kg, after one day, limit of quantitation, data not shown

## Nc1ccn([C@H]2CS[C@@H](CO)O2)c(=O)n1 [3TC, 2’,3’-Dideoxy-3’-Thiacytidine]
HIV-1ADA [1]
  time of viral breakthrough after treatment: within one day
HIV-1ADA [2]
  EC50: 19.4 nM
MDM
  intracellular drug concentration: < 0.5 μg/10^6 cells
HIV-1NL4–3-eGFP
  EC50: 35.4 nM
[3]
  drug levels in plasma and tissues: ≤ 0.05 ng/mL
